In ChEMBL document CHEMBL5696442, “Discovery of type II inhibitors of TGFβ-activated kinase 1 (TAK1) and mitogen-activated protein kinase kinase kinase kinase 2 (MAP4K2)” (J Med Chem, 2015):

Columns and labels:
Assay type in all cases: cell-based
[1] = biological target: Ribosomal protein S6 kinase alpha-3 (Homo sapiens) (UniProt P51812); experiment: Inhibition of RSK2 domain2 Lys2 labeling site in human A-375 cells at 0.5 uM by KiNativ Profiling analysis relative to control
Outline: (§1)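 Live A375 melanoma cells treated with compound at 5 or 0.5 μM, then lysed. Lysate kinases were labeled with a lysine-reactive ATP or ADP-biotin probe. Inhibition was read as protection of labeling sites from the probe.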

[2] = biological target: Serine/threonine-protein kinase WNK2 (Homo sapiens) (UniProt Q9Y3S1); experiment: Inhibition of Wnk2 Lys2 labeling site in human A-375 cells at 0.5 uM by KiNativ Profiling analysis relative to control
[3] = biological target: Serine/threonine-protein kinase WNK4 (Homo sapiens) (UniProt Q96J92); experiment: Inhibition of Wnk4 ACT labeling site in human A-375 cells at 0.05 uM by KiNativ Profiling analysis relative to control
[4] = biological target: T1, Serine/threonine-protein kinase 3 (Homo sapiens) (UniProt Q13188); experiment: Inhibition of MST2 Lys1 labeling site in human A-375 cells at 5 uM by KiNativ Profiling analysis relative to control
T1 sequence (whole entry): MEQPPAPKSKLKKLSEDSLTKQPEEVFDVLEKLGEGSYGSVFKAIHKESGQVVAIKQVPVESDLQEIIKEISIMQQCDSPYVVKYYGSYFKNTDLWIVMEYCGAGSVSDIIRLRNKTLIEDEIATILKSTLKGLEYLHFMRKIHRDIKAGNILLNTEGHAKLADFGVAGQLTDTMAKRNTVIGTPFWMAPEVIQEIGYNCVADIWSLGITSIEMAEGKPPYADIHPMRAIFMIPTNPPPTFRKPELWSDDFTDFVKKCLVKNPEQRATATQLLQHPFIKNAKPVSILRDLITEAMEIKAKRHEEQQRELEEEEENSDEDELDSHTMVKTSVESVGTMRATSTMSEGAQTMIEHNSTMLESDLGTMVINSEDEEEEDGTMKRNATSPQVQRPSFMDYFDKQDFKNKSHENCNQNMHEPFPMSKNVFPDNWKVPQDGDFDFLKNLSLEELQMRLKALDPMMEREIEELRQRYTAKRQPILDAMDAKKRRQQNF

[5] = biological target: T1, Serine/threonine-protein kinase 3 (Homo sapiens); experiment: Inhibition of MST2 Lys1 labeling site in human A-375 cells at 0.05 uM by KiNativ Profiling analysis relative to control
[6] = biological target: Serine/threonine-protein kinase mTOR (Homo sapiens) (UniProt P42345); experiment: Inhibition of FRAP ATP labeling site in human A-375 cells at 0.5 uM by KiNativ Profiling analysis relative to control
Outline: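 Live A375 melanoma cells were treated with compound at 0.5 or 5 μM, then lysed. Lysates were labeled with a lysine-reactive ATP or ADP-biotin probe. The read-out was protection of each kinase probe-labeling site from labeling, relative to control.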

[7] = biological target: Serine/threonine-protein kinase 25 (Homo sapiens) (UniProt O00506); experiment: Inhibition of YSK1 Lys2 labeling site in human A-375 cells at 0.5 uM by KiNativ Profiling analysis relative to control
[8] = biological target: Serine/threonine-protein kinase MARK2 (Homo sapiens) (UniProt Q7KZI7); experiment: Inhibition of MARK2 Lys1 labeling site in human A-375 cells at 0.05 uM by KiNativ Profiling analysis relative to control
Chain of Serine/threonine-protein kinase MARK2 (Homo sapiens) (Q7KZI7 whole entry): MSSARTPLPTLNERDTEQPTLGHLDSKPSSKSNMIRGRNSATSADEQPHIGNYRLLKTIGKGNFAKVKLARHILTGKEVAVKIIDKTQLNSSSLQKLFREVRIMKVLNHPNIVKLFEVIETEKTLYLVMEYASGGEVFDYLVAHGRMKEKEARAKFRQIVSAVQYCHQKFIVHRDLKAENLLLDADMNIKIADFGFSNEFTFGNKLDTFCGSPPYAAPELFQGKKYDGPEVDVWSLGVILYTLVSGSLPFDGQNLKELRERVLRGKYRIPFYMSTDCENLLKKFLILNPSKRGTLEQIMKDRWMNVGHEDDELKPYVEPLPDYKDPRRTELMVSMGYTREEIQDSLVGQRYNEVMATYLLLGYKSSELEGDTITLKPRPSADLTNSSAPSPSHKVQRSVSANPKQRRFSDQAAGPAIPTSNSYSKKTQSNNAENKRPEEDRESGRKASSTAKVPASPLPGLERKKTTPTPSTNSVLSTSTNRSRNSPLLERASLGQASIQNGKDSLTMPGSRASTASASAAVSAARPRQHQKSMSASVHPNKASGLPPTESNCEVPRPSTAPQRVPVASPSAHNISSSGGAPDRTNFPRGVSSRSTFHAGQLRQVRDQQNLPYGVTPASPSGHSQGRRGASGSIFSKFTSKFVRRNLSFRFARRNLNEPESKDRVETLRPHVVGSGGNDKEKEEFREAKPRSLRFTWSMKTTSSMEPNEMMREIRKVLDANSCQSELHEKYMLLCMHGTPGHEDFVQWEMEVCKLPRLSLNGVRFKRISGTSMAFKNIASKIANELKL

[9] = biological target: Cyclin-dependent kinase 11B (Homo sapiens) (UniProt P21127); experiment: Inhibition of PITSLRE Lys2 labeling site in human A-375 cells at 0.05 uM by KiNativ Profiling analysis relative to control
Chain of Cyclin-dependent kinase 11B (Homo sapiens) (P21127 whole entry): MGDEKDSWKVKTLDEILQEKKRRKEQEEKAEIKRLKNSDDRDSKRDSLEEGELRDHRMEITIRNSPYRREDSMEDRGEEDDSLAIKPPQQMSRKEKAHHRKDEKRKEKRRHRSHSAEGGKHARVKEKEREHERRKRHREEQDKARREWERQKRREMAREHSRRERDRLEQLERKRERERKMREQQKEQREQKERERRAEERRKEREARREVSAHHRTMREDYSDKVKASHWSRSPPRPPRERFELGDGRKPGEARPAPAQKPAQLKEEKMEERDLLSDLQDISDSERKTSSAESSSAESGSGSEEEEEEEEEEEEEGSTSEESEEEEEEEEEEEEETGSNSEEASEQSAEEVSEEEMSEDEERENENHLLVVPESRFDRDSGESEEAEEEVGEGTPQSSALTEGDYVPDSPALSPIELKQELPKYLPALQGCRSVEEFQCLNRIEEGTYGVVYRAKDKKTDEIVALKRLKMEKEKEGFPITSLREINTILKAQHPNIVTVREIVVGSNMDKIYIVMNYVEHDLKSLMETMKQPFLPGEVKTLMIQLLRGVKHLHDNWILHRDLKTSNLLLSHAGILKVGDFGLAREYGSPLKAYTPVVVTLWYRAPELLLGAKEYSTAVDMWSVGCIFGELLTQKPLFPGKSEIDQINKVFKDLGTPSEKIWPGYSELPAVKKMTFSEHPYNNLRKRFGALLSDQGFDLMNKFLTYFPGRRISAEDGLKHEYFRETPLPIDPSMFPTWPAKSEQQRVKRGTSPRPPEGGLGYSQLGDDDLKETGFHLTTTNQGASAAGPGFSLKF

[10] = biological target: T2, Mitogen-activated protein kinase kinase kinase 3 (Homo sapiens) (UniProt Q99759); experiment: Inhibition of MAP3K3 Lys1 labeling site in human A-375 cells at 0.5 uM by KiNativ Profiling analysis relative to control
T2 sequence (whole entry): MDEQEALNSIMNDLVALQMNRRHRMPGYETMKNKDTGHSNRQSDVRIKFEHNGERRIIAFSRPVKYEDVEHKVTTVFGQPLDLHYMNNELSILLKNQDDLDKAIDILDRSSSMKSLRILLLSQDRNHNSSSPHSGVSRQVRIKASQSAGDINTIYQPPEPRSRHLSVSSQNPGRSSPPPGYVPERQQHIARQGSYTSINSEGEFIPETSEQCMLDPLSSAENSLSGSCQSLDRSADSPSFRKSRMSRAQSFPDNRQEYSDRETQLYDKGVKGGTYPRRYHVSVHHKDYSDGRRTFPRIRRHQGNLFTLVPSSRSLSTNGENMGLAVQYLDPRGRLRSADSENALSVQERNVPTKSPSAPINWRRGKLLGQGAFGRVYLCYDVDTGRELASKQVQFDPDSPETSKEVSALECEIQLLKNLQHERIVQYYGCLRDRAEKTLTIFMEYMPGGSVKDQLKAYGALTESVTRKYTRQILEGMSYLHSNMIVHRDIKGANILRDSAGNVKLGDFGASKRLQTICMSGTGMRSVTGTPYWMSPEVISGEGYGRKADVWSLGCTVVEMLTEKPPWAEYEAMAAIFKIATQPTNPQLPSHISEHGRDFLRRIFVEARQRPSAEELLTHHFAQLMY

[11] = biological target: Ribosomal protein S6 kinase alpha-1 (Homo sapiens) (UniProt Q15418); experiment: Inhibition of RSK1 domain2 Lys2 labeling site in human A-375 cells at 5 uM by KiNativ Profiling analysis relative to control; outline: as §1
Chain of Ribosomal protein S6 kinase alpha-1 (Homo sapiens) (Q15418 whole entry, the tested form may be a part): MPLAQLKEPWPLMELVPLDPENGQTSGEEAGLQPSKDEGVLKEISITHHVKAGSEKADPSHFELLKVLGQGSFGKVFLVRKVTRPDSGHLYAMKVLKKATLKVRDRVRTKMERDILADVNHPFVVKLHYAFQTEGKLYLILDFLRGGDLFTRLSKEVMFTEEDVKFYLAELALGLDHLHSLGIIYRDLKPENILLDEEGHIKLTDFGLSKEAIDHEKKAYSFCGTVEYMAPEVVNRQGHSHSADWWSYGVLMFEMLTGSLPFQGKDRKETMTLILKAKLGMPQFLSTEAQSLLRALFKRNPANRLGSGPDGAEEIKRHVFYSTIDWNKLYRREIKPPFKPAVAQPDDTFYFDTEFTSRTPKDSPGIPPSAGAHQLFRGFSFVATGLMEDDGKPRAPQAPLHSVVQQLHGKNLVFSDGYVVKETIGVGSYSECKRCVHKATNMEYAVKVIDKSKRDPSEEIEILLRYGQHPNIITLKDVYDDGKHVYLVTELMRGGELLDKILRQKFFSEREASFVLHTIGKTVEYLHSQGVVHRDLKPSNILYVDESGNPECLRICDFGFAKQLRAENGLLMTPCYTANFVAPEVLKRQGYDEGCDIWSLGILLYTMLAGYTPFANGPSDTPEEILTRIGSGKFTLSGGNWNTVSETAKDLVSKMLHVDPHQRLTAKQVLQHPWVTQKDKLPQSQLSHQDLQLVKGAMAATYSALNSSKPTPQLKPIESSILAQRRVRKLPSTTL

[12] = biological target: Serine/threonine-protein kinase 10 (Homo sapiens) (UniProt O94804); experiment: Inhibition of LOK Lys1 labeling site harbouring NKETGALAAAKVIETK in human A-375 cells at 0.05 uM by KiNativ Profiling analysis relative to control
Chain of Serine/threonine-protein kinase 10 (Homo sapiens) (O94804 whole entry, looked up): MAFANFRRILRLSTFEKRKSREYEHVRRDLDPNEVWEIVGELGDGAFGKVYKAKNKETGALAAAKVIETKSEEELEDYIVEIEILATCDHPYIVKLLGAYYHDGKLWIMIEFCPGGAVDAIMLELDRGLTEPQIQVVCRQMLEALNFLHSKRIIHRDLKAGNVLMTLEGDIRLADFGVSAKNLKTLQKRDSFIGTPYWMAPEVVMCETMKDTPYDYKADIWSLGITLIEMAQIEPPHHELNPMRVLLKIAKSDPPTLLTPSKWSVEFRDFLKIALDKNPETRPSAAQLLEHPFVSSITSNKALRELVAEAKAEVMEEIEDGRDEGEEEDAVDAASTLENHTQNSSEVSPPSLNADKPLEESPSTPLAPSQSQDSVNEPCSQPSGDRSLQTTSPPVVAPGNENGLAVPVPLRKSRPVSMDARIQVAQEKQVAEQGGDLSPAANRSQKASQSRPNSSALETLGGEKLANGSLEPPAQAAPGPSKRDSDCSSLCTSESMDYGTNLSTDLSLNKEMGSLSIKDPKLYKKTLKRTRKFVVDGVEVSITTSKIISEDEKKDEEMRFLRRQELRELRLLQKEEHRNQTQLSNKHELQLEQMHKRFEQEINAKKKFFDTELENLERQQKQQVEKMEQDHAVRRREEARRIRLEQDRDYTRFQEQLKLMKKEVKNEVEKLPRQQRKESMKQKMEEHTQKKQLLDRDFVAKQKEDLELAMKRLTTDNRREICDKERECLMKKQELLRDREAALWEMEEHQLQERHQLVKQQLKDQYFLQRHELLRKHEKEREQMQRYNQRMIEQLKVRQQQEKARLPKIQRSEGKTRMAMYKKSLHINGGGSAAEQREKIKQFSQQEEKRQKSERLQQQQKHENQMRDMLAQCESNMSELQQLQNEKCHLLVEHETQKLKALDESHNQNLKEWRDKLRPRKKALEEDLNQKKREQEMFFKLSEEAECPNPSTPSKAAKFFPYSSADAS

[13] = biological target: Dual specificity mitogen-activated protein kinase kinase 1 (Homo sapiens) (UniProt Q02750); experiment: Inhibition of MAP2K1 Lys2 labeling site harbouring IMHRDVKPSNILVNSR in human A-375 cells at 0.5 uM by KiNativ Profiling analysis relative to control
Chain of Dual specificity mitogen-activated protein kinase kinase 1 (Homo sapiens) (Q02750 whole entry): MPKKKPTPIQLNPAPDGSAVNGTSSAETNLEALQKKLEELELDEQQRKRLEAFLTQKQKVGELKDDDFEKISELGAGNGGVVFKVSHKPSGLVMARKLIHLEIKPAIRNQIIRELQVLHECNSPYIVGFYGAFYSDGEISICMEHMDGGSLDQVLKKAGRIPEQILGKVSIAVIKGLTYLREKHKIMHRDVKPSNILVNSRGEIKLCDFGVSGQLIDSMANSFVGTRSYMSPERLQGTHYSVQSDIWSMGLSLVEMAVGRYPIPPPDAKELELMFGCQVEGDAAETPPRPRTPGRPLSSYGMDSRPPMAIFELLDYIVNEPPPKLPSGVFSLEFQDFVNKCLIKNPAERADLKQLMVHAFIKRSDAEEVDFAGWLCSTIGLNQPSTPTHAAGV

[14] = biological target: Calcium/calmodulin-dependent protein kinase type 1 (Homo sapiens) (UniProt Q14012); experiment: Inhibition of CaMK1a Lys1 labeling site in human A-375 cells at 0.5 uM by KiNativ Profiling analysis relative to control
Chain of Calcium/calmodulin-dependent protein kinase type 1 (Homo sapiens) (Q14012 whole entry, looked up): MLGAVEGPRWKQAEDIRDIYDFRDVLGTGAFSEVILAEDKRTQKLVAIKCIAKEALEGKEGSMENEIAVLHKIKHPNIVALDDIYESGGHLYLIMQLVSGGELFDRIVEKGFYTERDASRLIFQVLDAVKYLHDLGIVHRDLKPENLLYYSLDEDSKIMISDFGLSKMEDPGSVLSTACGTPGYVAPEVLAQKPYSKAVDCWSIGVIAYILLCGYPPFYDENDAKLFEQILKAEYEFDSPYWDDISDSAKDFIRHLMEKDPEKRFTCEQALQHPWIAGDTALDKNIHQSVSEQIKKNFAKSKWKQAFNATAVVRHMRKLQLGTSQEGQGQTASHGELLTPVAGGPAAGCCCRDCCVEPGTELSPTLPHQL
Outline: (§2)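 Intact A375 melanoma cells were treated with compound at 5 or 0.5 μM, then lysed. Lysate kinases were labeled with a lysine-reactive ATP or ADP-biotin probe (KiNativ). Inhibition is read as protection of each kinase labeling site from probe labeling.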

[15] = biological target: Interferon-induced, double-stranded RNA-activated protein kinase (Homo sapiens) (UniProt P19525); experiment: Inhibition of PKR Lys2 labeling site in human A-375 cells at 5 uM by KiNativ Profiling analysis relative to control
[16] = biological target: Cyclin-dependent kinase 9 (Homo sapiens) (UniProt P50750); experiment: Inhibition of CDK9 Lys2 labeling site in human A-375 cells at 0.05 uM by KiNativ Profiling analysis relative to control
[17] = biological target: Calcium/calmodulin-dependent protein kinase type 1 (Homo sapiens) (UniProt Q14012); experiment: Inhibition of CAMK1 alpha Lys1 labeling site in human A-375 cells at 5 uM by KiNativ Profiling analysis relative to control; outline: as §2

Chain of Ribosomal protein S6 kinase alpha-3 (Homo sapiens) (P51812 whole entry, the tested form may be a part): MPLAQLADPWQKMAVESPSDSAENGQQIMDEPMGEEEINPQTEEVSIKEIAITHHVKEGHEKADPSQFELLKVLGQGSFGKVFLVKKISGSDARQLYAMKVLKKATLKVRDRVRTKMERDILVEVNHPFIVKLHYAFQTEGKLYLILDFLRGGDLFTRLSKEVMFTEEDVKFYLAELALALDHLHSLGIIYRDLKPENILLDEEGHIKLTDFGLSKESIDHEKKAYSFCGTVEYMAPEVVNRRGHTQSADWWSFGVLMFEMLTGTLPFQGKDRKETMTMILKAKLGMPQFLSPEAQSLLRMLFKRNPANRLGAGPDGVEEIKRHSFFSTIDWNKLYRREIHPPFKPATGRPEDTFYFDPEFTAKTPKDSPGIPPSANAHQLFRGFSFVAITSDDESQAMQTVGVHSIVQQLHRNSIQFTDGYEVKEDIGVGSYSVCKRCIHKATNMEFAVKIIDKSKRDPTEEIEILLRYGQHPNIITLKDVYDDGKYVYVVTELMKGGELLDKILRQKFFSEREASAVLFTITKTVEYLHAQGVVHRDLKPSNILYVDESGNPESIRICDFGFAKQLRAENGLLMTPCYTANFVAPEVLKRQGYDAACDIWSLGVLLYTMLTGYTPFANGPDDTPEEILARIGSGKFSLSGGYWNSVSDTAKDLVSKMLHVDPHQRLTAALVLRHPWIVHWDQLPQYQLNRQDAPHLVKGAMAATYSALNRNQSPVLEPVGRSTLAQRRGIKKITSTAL

| SMILES | inhibition [1] | inhibition [2] | inhibition [3] | inhibition [4] | inhibition [5] | inhibition [6] | inhibition [7] | inhibition [8] | inhibition [9] | inhibition [10] | inhibition [11] | inhibition [12] | inhibition [13] | inhibition [14] | inhibition [15] | inhibition [16] | inhibition [17] |
| --- | --- | --- | --- | --- | --- | --- | --- | --- | --- | --- | --- | --- | --- | --- | --- | --- | --- |
| CCN1CCN(Cc2ccc(NC(=O)c3ccc(C)c(/C=C/c4cnc5[nH]ccc5c4OC)c3)cc2C(F)(F)F)CC1 | 6.2% | 7.9% | 10.1% | 25% | 9.2% | 0.8% | 9.8% | 3% | -3.9% | 33.4% | 3.9% | 34.5% | 19.2% | 37% | -6.7% | 10.7% | 31.9% |
| CCN1CCN(Cc2ccc(NC(=O)c3ccc(C)c(Oc4ccnc5[nH]ccc45)c3)cc2C(F)(F)F)CC1 | -0.1% | -3% | 10.3% | 13.7% | -6.5% | -3% | 12.5% | 1.2% | -4.6% | 42% | 1.8% | 47.2% | 28.4% | 67% | 2.1% | 15.4% | 91.8% |
